# Reference: ChEMBL document CHEMBL1165950, “Design and synthesis of new potent anticancer pyrazoles with high FLT3 kinase inhibitory selectivity” (Bioorg Med Chem, 2010)
# Key:
# Format in all cases: functional
# ACHN = assay: Cytotoxicity against human ACHN cells assessed as cell growth at 100 nM after 48 hrs by sulforhodamine B assay; conditions: read-out: Activity
# Summary of the method: (§1)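 NCI-60 five-dose screen. Cells were grown in RPMI 1640 with 5% FBS and 2 mM L-glutamine, plated at 5000–40,000 cells/well and preincubated for 24 h. Time-zero plates were TCA-fixed. DMSO-solubilized drug was added at five concentrations (10-fold or ½-log serial dilutions) for 48 h at 37 °C, 5% CO2. Cells were TCA-fixed, stained with 0.4% SRB and read at 515 nm. Percent growth used time-zero, control and test absorbances.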
# 786-0 [1] = assay: Cytotoxicity against human 786-0 cells assessed as cell growth at 10 uM; conditions: read-out: Activity
# Summary of the method: (§2)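 Single-dose NCI-60 screen at 10 µM. Cells were grown in RPMI 1640 with 5% FBS and 2 mM L-glutamine, then treated for 48 h at 37 °C. Protein was measured by SRB staining with absorbance at 515 nm. Percentage growth was recorded, and inhibition percentage was calculated as 100 minus growth percentage.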
# SN12C [2] = assay: Cytotoxicity against human SN12C cells assessed as cell growth at 1 uM after 48 hrs by sulforhodamine B assay; conditions: read-out: Activity
# PC-3 = assay: Cytotoxicity against human PC3 cells assessed as cell growth at 10 uM; conditions: read-out: Activity
# Summary of the method: (§3)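 NCI-60 screen: cells grown in RPMI 1640 with 5% FBS and 2 mM L-glutamine, plated at 5000–40,000 cells/well according to doubling time, and preincubated 24 h at 37 °C, 5% CO2. The single 10 µM dose (DMSO stock) was added, then incubated 48 h. Cells were TCA-fixed and stained with 0.4% SRB, read at 515 nm, and growth % calculated against time-zero and control plates.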
# A498 = assay: Cytotoxicity against human A498 cells assessed as cell growth at 1 uM after 48 hrs by sulforhodamine B assay; conditions: A498, 48 h, read-out: Activity; summary of the method: as §1
# OVCAR-4 = assay: Cytotoxicity against human OVCAR4 cells assessed as cell growth at 0.01 uM after 48 hrs by sulforhodamine B assay; conditions: OVCAR-4, 48 h, read-out: Activity
# HOP-62 = assay: Cytotoxicity against human HOP62 cells assessed as cell growth at 0.001 uM after 48 hrs by sulforhodamine B assay; conditions: HOP-62, 48 h, read-out: Activity
# 786-0 [3] = assay: Cytotoxicity against human 786-0 cells assessed as cell growth at 0.01 uM after 48 hrs by sulforhodamine B assay; conditions: 786-0, 48 h, read-out: Activity; summary of the method: as §1
# SK-MEL-2 [4] = assay: Cytotoxicity against human SK-MEL-2 cells assessed as cell growth at 10 uM after 48 hrs by sulforhodamine B assay; conditions: SK-MEL-2, 48 h, read-out: Activity
# SNB-19 = assay: Cytotoxicity against human SNB19 cells assessed as cell growth at 1 uM after 48 hrs by sulforhodamine B assay; conditions: SNB-19, 48 h, read-out: Activity
# SK-MEL-2 [5] = assay: Cytotoxicity against human SK-MEL-2 cells assessed as cell growth at 10 uM; conditions: read-out: Activity; summary of the method: as §3
# MOLT-4 = assay: Growth inhibition of human MOLT4 cells after 48 hrs by sulforhodamine B assay; conditions: MOLT-4, 48 h
# Summary of the method: (§4)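 NCI 60-cell screen, five-dose mode. Cells grown in RPMI 1640 with 5% FBS and 2 mM L-glutamine and plated at 5000-40,000 cells/well according to doubling time. After 24 h preincubation, a Tz plate was TCA-fixed. Five concentrations (10-fold or 1/2 log dilutions) were applied for 48 h at 37 °C. SRB staining read at 515 nm. IC50 taken from [(Ti-Tz)/(C-Tz)]×100 = 50.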
# SNB-75 [6] = assay: Cytotoxicity against human SNB75 cells assessed as cell growth at 0.001 uM after 48 hrs by sulforhodamine B assay; conditions: SNB-75, 48 h, read-out: Activity
# SN12C [7] = assay: Cytotoxicity against human SN12C cells assessed as cell growth at 100 nM after 48 hrs by sulforhodamine B assay; conditions: read-out: Activity
# HCT-116 = assay: Growth inhibition of human HCT116 cells after 48 hrs by sulforhodamine B assay; conditions: HCT-116, 48 h; for CC50: read-out: LC50 (the source's name); summary of the method: as §4
# SNB-75 [8] = assay: Cytotoxicity against human SNB75 cells assessed as cell growth at 1 uM after 48 hrs by sulforhodamine B assay; conditions: SNB-75, 48 h, read-out: Activity
# SN12C [9] = assay: Cytotoxicity against human SN12C cells assessed as cell growth at 10 uM; conditions: read-out: Activity; summary of the method: as §3
# SF-268 [10] = assay: Cytotoxicity against human SF268 cells assessed as cell growth at 100 nM after 48 hrs by sulforhodamine B assay; conditions: SF-268, 48 h, read-out: Activity
# SF-268 [11] = assay: Cytotoxicity against human SF268 cells assessed as cell growth at 0.01 uM after 48 hrs by sulforhodamine B assay; conditions: SF-268, 48 h, read-out: Activity
# SK-MEL-5 = assay: Cytotoxicity against human SK-MEL-5 cells assessed as cell growth at 0.01 uM after 48 hrs by sulforhodamine B assay; conditions: SK-MEL-5, 48 h, read-out: Activity
# MDA-MB-468 = assay: Cytotoxicity against human MDA-MB-468 cells assessed as cell growth at 100 nM after 48 hrs by sulforhodamine B assay; conditions: MDA-MB-468, 48 h, read-out: Activity
# KM12 = assay: Growth inhibition of human KM12 cells after 48 hrs by sulforhodamine B assay; conditions: KM12, 48 h; for CC50: read-out: LC50 (the source's name); summary of the method: as §4
# COLO 205 = assay: Growth inhibition of human COLO205 cells after 48 hrs by sulforhodamine B assay; conditions: COLO 205, 48 h; for CC50: read-out: LC50 (the source's name)
# Summary of the method: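 NCI five-dose SRB assay in RPMI 1640 with 5% FBS and 2 mM L-glutamine. Cells were preincubated 24 h, then exposed 48 h at 37 °C to five concentrations (10-fold or half-log serial dilutions from DMSO stocks). TCA fixation, SRB staining, and absorbance at 515 nm followed. IC50 was taken where [(Ti−Tz)/(C−Tz)]×100 = 50, with Tz as time-zero cell density.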
# HOP-92 = assay: Cytotoxicity against human HOP92 cells assessed as cell growth at 1 uM after 48 hrs by sulforhodamine B assay; conditions: HOP-92, 48 h, read-out: Activity
# Malme-3M = assay: Cytotoxicity against human MALME-3M cells assessed as cell growth at 10 uM; conditions: read-out: Activity; summary of the method: as §3
# UO-31 = assay: Cytotoxicity against human UO31 cells assessed as cell growth at 0.001 uM after 48 hrs by sulforhodamine B assay; conditions: UO-31, 48 h, read-out: Activity
# BT-549 = assay: Cytotoxicity against human BT549 cells assessed as cell growth at 10 uM; conditions: read-out: Activity; summary of the method: as §2
# HL-60(TB) = assay: Cytotoxicity against human HL-60(TB) cells assessed as cell growth at 10 uM; conditions: read-out: Activity
# Summary of the method: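 NCI 60-cell panel screen at a single concentration of 10 µM. Cells are grown in RPMI 1640 with 5% FBS and 2 mM L-glutamine and read by SRB protein staining at 515 nm. Percent growth is measured relative to time-zero and untreated controls; inhibition % is 100 minus growth %.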
smiles,measurement,setting,value
COc1cc(C)cc(-c2c(-c3ccnc(-c4ccc(N(C)C)cc4)c3)cnn2CC#N)c1,growth at 0.1 µM,ACHN,34%
same,growth at 10 µM,786-0 [1],-1.5%
same,growth at 1 µM,SN12C [2],18%
same,growth at 10 µM,PC-3,27.6%
same,growth at 1 µM,A498,17%
same,growth at 0.01 µM,OVCAR-4,77%
same,growth at 0.001 µM,HOP-62,99%
same,growth at 0.01 µM,786-0 [3],55%
same,growth at 10 µM,SK-MEL-2 [4],10%
same,growth at 1 µM,SNB-19,36%
same,growth at 10 µM,SK-MEL-2 [5],49.3%
same,GI50,MOLT-4,0.271 µM
same,LC50,MOLT-4,> 100 µM
same,growth at 0.001 µM,SNB-75 [6],88%
same,growth at 0.1 µM,SN12C [7],28%
same,GI50,HCT-116,0.0501 µM
same,TGI,HCT-116,1.03 µM
same,CC50,HCT-116,> 100 µM
same,growth at 1 µM,SNB-75 [8],10%
same,growth at 10 µM,SN12C [9],29.4%
same,growth at 0.1 µM,SF-268 [10],29%
same,growth at 0.01 µM,SF-268 [11],29%
same,growth at 0.01 µM,SK-MEL-5,19%
same,growth at 0.1 µM,MDA-MB-468,-50%
same,GI50,KM12,0.0475 µM
same,TGI,KM12,0.264 µM
same,CC50,KM12,> 100 µM
same,GI50,COLO 205,0.22 µM
same,TGI,COLO 205,> 100 µM
same,CC50,COLO 205,> 100 µM
same,growth at 1 µM,HOP-92,-20%
same,growth at 10 µM,Malme-3M,103%
same,growth at 0.001 µM,UO-31,83%
same,growth at 10 µM,BT-549,-26.5%
same,growth at 10 µM,HL-60(TB),-5.87%
Cc1cc(O)cc(-c2nn(CC#N)cc2-c2ccnc(-c3ccc(N(C)C)cc3)c2)c1,growth at 0.1 µM,ACHN,93%
same,growth at 10 µM,786-0 [1],26.2%
same,growth at 1 µM,SN12C [2],26%
same,growth at 10 µM,PC-3,40.4%
same,growth at 1 µM,A498,5%
same,growth at 0.01 µM,OVCAR-4,108%
same,growth at 0.001 µM,HOP-62,92%
same,growth at 0.01 µM,786-0 [3],88%
same,growth at 10 µM,SK-MEL-2 [4],-46%
same,growth at 1 µM,SNB-19,28%
same,growth at 10 µM,SK-MEL-2 [5],43.2%
same,GI50,MOLT-4,3.17 µM
same,LC50,MOLT-4,> 100 µM
same,TGI,MOLT-4,46 µM
same,growth at 0.001 µM,SNB-75 [6],83%
same,growth at 0.1 µM,SN12C [7],91%
same,GI50,HCT-116,2.71 µM
same,TGI,HCT-116,10.4 µM
same,CC50,HCT-116,41.9 µM
same,growth at 1 µM,SNB-75 [8],-22%
same,growth at 10 µM,SN12C [9],51.2%
same,growth at 0.1 µM,SF-268 [10],90%
same,growth at 0.01 µM,SF-268 [11],90%
same,growth at 0.01 µM,SK-MEL-5,90%
same,growth at 0.1 µM,MDA-MB-468,77%
same,GI50,KM12,1.63 µM
same,TGI,KM12,7.66 µM
same,CC50,KM12,29.2 µM
same,GI50,COLO 205,1.95 µM
same,TGI,COLO 205,4.13 µM
same,CC50,COLO 205,87.8 µM
same,growth at 1 µM,HOP-92,25%
same,growth at 10 µM,Malme-3M,75%
same,growth at 0.001 µM,UO-31,89%
same,growth at 10 µM,BT-549,31.8%
same,growth at 10 µM,HL-60(TB),7.44%
COc1cc(C)cc(-c2nn(CC#N)cc2-c2ccnc(-c3ccc(N(C)C)cc3)c2)c1,growth at 0.1 µM,ACHN,29%
same,growth at 10 µM,786-0 [1],5.8%
same,growth at 1 µM,SN12C [2],8%
same,growth at 10 µM,PC-3,31.6%
same,growth at 1 µM,A498,-26%
same,growth at 0.01 µM,OVCAR-4,98%
same,growth at 0.001 µM,HOP-62,108%
same,growth at 0.01 µM,786-0 [3],96%
same,growth at 10 µM,SK-MEL-2 [4],-12%
same,growth at 1 µM,SNB-19,19%
same,growth at 10 µM,SK-MEL-2 [5],40.8%
same,GI50,MOLT-4,0.626 µM
same,LC50,MOLT-4,> 100 µM
same,TGI,MOLT-4,> 100 µM
same,growth at 0.001 µM,SNB-75 [6],95%
same,growth at 0.1 µM,SN12C [7],44%
same,GI50,HCT-116,0.353 µM
same,TGI,HCT-116,1.64 µM
same,CC50,HCT-116,> 100 µM
same,growth at 1 µM,SNB-75 [8],-12%
same,growth at 10 µM,SN12C [9],24.7%
same,growth at 0.1 µM,SF-268 [10],31%
same,growth at 0.01 µM,SF-268 [11],90%
same,growth at 0.01 µM,SK-MEL-5,104%
same,growth at 0.1 µM,MDA-MB-468,-18%
same,GI50,KM12,0.31 µM
same,TGI,KM12,1.62 µM
same,CC50,KM12,25.5 µM
same,GI50,COLO 205,0.32 µM
same,TGI,COLO 205,7.69 µM
same,CC50,COLO 205,3.91 µM
same,growth at 1 µM,HOP-92,9%
same,growth at 10 µM,Malme-3M,82%
same,growth at 0.001 µM,UO-31,90%
same,growth at 10 µM,BT-549,-28.5%
same,growth at 10 µM,HL-60(TB),1.48%
